From ChEMBL document CHEMBL4513216, “Probing the Open Global Health Chemical Diversity Library for Multistage-Active Starting Points for Next-Generation Antimalarials” (ACS Infect Dis, 2020)

Assay: Toxicity liver stage against HepG2, at 10uM
Format: cell-based
Parameters: test concentration 10 uM, cell line HepG2-A16-CD81EGFP
Conditions: human, HepG2-A16-CD81EGFP cells; read-out: INHIBITION
Method in brief: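 Uninfected HepG2-A16-CD81EGFP cells, 3 × 10^3 per well, 1536-well, plated on prespotted compound at 10 μM final, parasite-free screening media added to match infected plates; puromycin 10 μM positive, DMSO 0.5% negative; run in parallel with 48 h PbLuc assay at 37 °C, 5% CO2; viability by CellTiter-Glo luminescence, normalized to controls.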

SMILES	cytotoxicity at 10 µM
c1ccc(Cc2nnc([C@H]3CCN(C4CCCCC4)C3)o2)cc1	-1.14%
Cc1cc2c(C)cc(O)cc2c(=O)o1	5.73%
CCCn1nnc(NCc2ccccc2OCc2ccc(Cl)cc2)n1	2.76%
CSCC[C@H](NC(=O)CCn1cc(C(C)=O)c2ccccc21)C(=O)O	-3.91%
Cc1csc(NC(=O)c2ccc(NC(=O)N3CCOCC3)cc2)n1	1.11%
Cn1cc(CN2CCc3c(COCc4ccncc4)cncc3C2)cn1	-2.37%
COc1ccc(CN2C[C@@H]3CN(C(=O)c4ccsc4)C[C@@H]3C2=O)cc1	-3.7%
O=C(c1ncccn1)N1C[C@@H]2COC[C@]2(c2nnc(C3CC3)o2)C1	-1.31%
CC(C)[C@H](NC(=O)NC1CCS(=O)(=O)C1)C(=O)Nc1cccnc1 (some centres not stated)	6.85%
CC(C)n1ncc2c1NC(=O)CC21C(=O)Nc2c(Cl)cc(Cl)cc21 (configuration not stated)	3.38%
CC(=O)c1ccc(NC(=O)C(C)Cn2cc(Br)cn2)cc1 (configuration not stated)	0.88%
COc1c(Br)c(C(=O)NC2CCCCC2)nn1C	6.94%
CCc1cc(C(=O)N2CCCC(c3cc(=O)nc4n3CCC4)C2)no1 (configuration not stated)	-2.6%
CN(C)CC1(O)CCN(C(=O)Cc2ccc3ccccc3c2)C1 (configuration not stated)	-6.77%
COCCC(=O)N1CCC(c2ccc3c(NC(C)C)n[nH]c3n2)C1 (configuration not stated)	0.691%
Cc1cc(C)nc(C2CCN(C3CCCCC3)C2)n1 (configuration not stated)	7.33%
CCn1ncc(C(=O)NCCc2nc(-c3cccnc3)n[nH]2)c1C	1.94%
O=C(O)[C@@H]1CCN(C(=O)c2cscn2)[C@@H]1c1ccc(F)cc1	4.97%
CN(C)C(=O)c1c[nH]nc1C1CCN(S(=O)(=O)c2ccccc2)CC1	-0.358%
O=C(Nc1ccccn1)C1CCN(C(=O)COc2ccccc2F)C1 (configuration not stated)	-24.6%
CNc1cccc(C2CCCN(C(=O)c3cnccn3)C2)n1 (configuration not stated)	-19.2%

SMILES	cytotoxicity at 10 µM
CC(C)C1=NOC2(CCN(S(C)(=O)=O)CC2)C1	6.47%
CCNC(=O)CNC(=O)c1nc(C2CC2)n(-c2ccccc2Cl)n1	5.91%
O=C(O)c1ccc(-c2cscn2)cc1	7.68%
CC(C)(NCc1cccc(O)c1)c1ccc2c(c1)OCO2	5.12%
CC(C)S(=O)(=O)CCN1CCN(C(C#N)c2ccccc2)CC1 (configuration not stated)	0.401%
CCc1ccc(CC)c(NCc2cnc(N3CCOCC3)nc2)c1	0.898%
CCSCc1csc(-c2ccc(S(C)(=O)=O)cc2)n1	8.21%
Cc1csc(CNC(=O)NC2CCCN(S(C)(=O)=O)C2)n1 (configuration not stated)	-6.3%
CN(C)c1ncccc1CNC(=O)c1csc(Br)c1	-1.35%
Cc1ccccc1C1(CNC(=O)N2CCC(CC(N)=O)CC2)CC1	4.48%
CCc1ncc(C(=O)N2CCOCC2CC(=O)c2ccccc2)s1 (configuration not stated)	2.58%
O=C(Cn1cc(Cl)cn1)Nc1ccc2c(c1)OCO2	4.57%
O=C(Nc1ccc2c(ccn2CCN2CCOCC2)c1)c1ccncc1	-2.9%
CCN1CCN(CC(O)c2ccc(Br)cc2)CC1 (configuration not stated)	-6.95%
Cc1cnn(C2CN(CC(=O)NCC3(c4ccccc4)CC3)C2)c1	-10.9%
Cc1nc(CN2CCN(C(=O)CCC(=O)c3ccccc3)CC2)no1	3.7%
O=C1CC2(CCCCC2)C(=O)N1CC(O)COCc1ccccc1F (configuration not stated)	0.611%
CC(C)c1nn(C)c(N(C)C)c1CNCC(O)COc1ccccc1 (configuration not stated)	0.142%
C=C(C)CN1CCCC(NS(C)(=O)=O)C1 (configuration not stated)	4.21%
Cc1ccc(N2CCCC(NC(=O)Cc3csc(C)n3)C2=O)cc1 (configuration not stated)	-1.31%
CCC(=O)N1CSCC1C(=O)Nc1ccccc1-c1cccs1 (configuration not stated)	-3.8%

SMILES	cytotoxicity at 10 µM
NC(=O)C1CCCCN1C(=O)c1ccc(Br)s1 (configuration not stated)	-6.38%
Cc1nc2ccc(C(=O)N(CCC#N)CCC#N)cc2nc1C	-12.8%
CC(C)C1CN(C(=O)c2ccn(C)c(=O)c2)c2ccccc2N1 (configuration not stated)	-6.01%
CCOc1ncccc1C(=O)N1CC=C(c2ccc(O)cc2)CC1	8.02%
CN1CC(C(=O)NC2(c3cccc(F)c3)CCOCC2)CC1=O (configuration not stated)	15.6%
CC(C)CNC(=O)c1ccc(NC(=O)NC(C)C)cc1Cl	5.92%
O=C1C(n2nnc(-c3ccsc3)n2)CCN1CC(F)(F)F (configuration not stated)	0.519%
CCN(CC)c1ccc(CNC(=O)C2(C)CCOCC2)cc1F	-4.08%
O=C(Cc1ccc2c(c1)CCO2)N1CCCCC1Cn1cccn1 (configuration not stated)	-12.8%
CCOC(CC)C(=O)NCCC(=O)N1CCN(c2ccccn2)CC1 (configuration not stated)	-7.4%
O=C(NCCc1nnc2n1CCC2)NCC1(c2cccc(F)c2)CC1	-7.94%
CN(Cc1cncnc1)[C@H]1CN(C(=O)c2ccco2)[C@@H]2CCCO[C@@H]21	-101%
Cc1cc(N2CCCC(O)CC2)n2nc(C)c(C)c2n1 (configuration not stated)	7.46%
CCc1nc(N)nc(N2CCCC3(CN(C)C(=O)O3)C2)c1C (configuration not stated)	-138%
Cc1c(CNCC(C)Oc2cccnc2)c2ccccc2n1CC(N)=O (configuration not stated)	-141%
Cc1cc(C)c2c(N(C)CC3CCOC3)ncnc2n1 (configuration not stated)	-146%
CN1CCC(N(CCc2ccccc2)C(=O)COCC2CCCO2)CC1 (configuration not stated)	-148%
COc1ccccc1CC(=O)N1CCC(OCc2cccnc2)CC1	4.87%
COc1ccc(-c2noc(C3CC(C(C)C)=NO3)n2)cc1 (configuration not stated)	-6.64%
CC(C)c1ccn(C2(C(=O)O)CCN(c3ccncc3F)CC2)n1	-0.679%
CC(C)[C@H]1COC(=O)N1Cc1nnc(-c2ccccc2)o1	0.537%

SMILES	cytotoxicity at 10 µM
O=C(CCc1ccc(=O)[nH]n1)N1CCCC(COc2ccc(F)cc2)C1 (configuration not stated)	1.9%
CCOCC(O)CN1CCN(C(=O)c2cc(C)ccc2OC)CC1 (configuration not stated)	5.35%
Cc1nn(C)c(Cl)c1C1CCCN1C(=O)CCNc1ncccn1 (configuration not stated)	-7.42%
CCc1nnc(CN2CCc3cnc(C)nc3C2)o1	-4.04%
CC(NC(=O)c1cccs1)C(=O)Nc1cccnc1N1CCCCC1 (configuration not stated)	-8.94%
COc1ccccc1C(=O)N1CCC(Nc2ccc(C)nn2)CC1	-4.05%
Cc1cnn(CCNCc2nnc(-c3ccc(F)cc3)o2)c1	-43.9%
CC(NC(=O)Cn1ccc(=O)n(C)c1=O)c1cc(F)ccc1F (configuration not stated)	-4.64%
CC(C)c1noc(C(C)N2CCN(Cc3noc(C(C)(C)C)n3)CC2)n1 (configuration not stated)	-14.6%
COc1ccc(C(=O)N(C)Cc2nnc3ccccn23)cc1	3.45%
CCc1nc(CN2CCN(C(=O)c3cc(C)no3)CC2)cs1	-21.8%
CC(C(=O)NCc1cccc(N2CC=CC2)c1)n1cccn1 (configuration not stated)	-5.07%
Cc1ccccc1C(=O)N1CCC2(CCCN2CCN(C)C)CC1	3.56%
Cc1ccc2c(n1)N(CC1CC1)CCN(C(=O)c1ccncc1F)C2	-0.182%
Cc1cc(C(=O)N2CCC3(CC2)CC(c2cccnc2)C(=O)N3C)no1 (configuration not stated)	1.48%
CNC(=O)CN1CCCC12CCN(C(=O)c1ccccc1F)CC2	1.58%
CC1c2ncc(COc3cccnc3)n2CCN1C(=O)Cc1ccco1 (configuration not stated)	-5.13%
COC1COC2(CCN(c3ccc(C#N)cc3)CC2)C1 (configuration not stated)	-79.6%
O=C(c1ccccn1)N1C[C@H]2CC[C@@H](C1)N(C(=O)CCC1CCCC1)C2	3.07%
